Results taken from article PMC10336577 (Saudi Pharmaceutical Journal : SPJ, 2023).
Converted amounts (≈) assume the structure as drawn. “And” between values parts separate entries of the source, which are not always exact repeats. Equal values may be shown once. Read-outs that look alike come from different tables or passages of the source.

Assays:
[1] = system: MCF-7 cell line; test: MTT cytotoxicity assay, MCF-7; type: cell-based; conditions: for IC50: Homo sapiens, MCF7, 24 h, read-out: IC50, MCF-7
Outline: (§1)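 Human lines were obtained from ATCC. MCF-7 and MDA-MB-231 were grown in DMEM with 10% FBS, and MCF-10A in DMEM-F12 with 10% FBS, all at 37 °C, 5% CO2. Cells were seeded at 1×10^4 per well, given varying concentrations of extract or test compound, and PBS-washed after 24 h. MTT was applied for 4 h at 37 °C and formazan dissolved in DMSO, with absorbance read at 570 nm. Hydrogen peroxide was the positive control. Runs were done in triplicate, with % viability and IC50 calculated.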

[2] = system: MDA-MB-231 cell line; test: MTT cytotoxicity assay, MDA-MB-231; type: cell-based; conditions: for IC50: Homo sapiens, MDA-MB-231, 24 h, read-out: IC50, MDA-MB-231
Outline: as §1

[3] = system: MCF-10A non-tumorigenic breast epithelial cell line; test: MTT cytotoxicity assay, MCF-10A; type: cell-based; conditions: 24 h; for IC50: Homo sapiens, MCF-10A, read-out: IC50, MCF-10A
Outline: as §1

[4] = system: MDA-MB-231 cell line; test: Annexin V-FITC/PI flow cytometry, MDA-MB-231; type: cell-based; conditions: 48 h; for viable cells, MDA-MB-231: quadrant LL, highest doses of compounds; for early apoptotic cells, MDA-MB-231: quadrant LR; for necrotic cells, MDA-MB-231: quadrant UL; for late apoptotic cells, MDA-MB-231: quadrant UR
[5] = system: cells; test: Cell death type; type: cell-based
Outline: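 MCF-7, MDA-MB-231 and MCF-10A cells were seeded at 3×10^5 cells per well in six-well plates and held 24 h at 37 °C, 5% CO2. They were exposed 48 h to the highest test-compound doses, trypsinised, PBS-washed and pelleted at 1500 rpm for 5 min. Cells were stained with Annexin V-FITC/PI in 1X binding buffer for 15 min at 37 °C in the dark, then run by flow cytometry. Viable, early/late apoptotic and necrotic cells are given as % of total, in triplicate.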

[6] = system: DMS-114 human lung cancer cell line; conditions: ref Manthey and Guthrie, 2002; cited from earlier work
[7] = system: HT-29 colon cancer cell line; conditions: ref Manthey and Guthrie, 2002; cited from earlier work
[8] = system: DU-145 prostate cancer cell line; conditions: ref Manthey and Guthrie, 2002; cited from earlier work
[9] = system: SK-MEL5 melanoma cancer cell line; conditions: ref Manthey and Guthrie, 2002; cited from earlier work
[10] = system: DU145 prostate cancer cell; conditions: ref Lewinska et al., 2015, cited from earlier work
[11] = system: A431 cells; conditions: MTT assay; ref Buddhan and Manoharan, 2017; cited from earlier work
[12] = system: MCF-7 cell line; test: Annexin V-FITC/PI flow cytometry, MCF-7; type: cell-based; conditions: 48 h
[13] = system: breast cancer cell lines (MCF-7 and MDA-MB-231); test: MTT cytotoxicity on the breast cancer cell lines; type: cell-based; conditions: MCF-7 and MDA-MB-231, MTT
[14] = system: MIA PaCa-2 pancreatic cancer cell line; conditions: read-out: IC50, MIA PaCa-2; ref Boukes and Venter, 2016; cited from earlier work
[15] = system: INS-1 pancreatic cancer cell line; conditions: read-out: IC50, INS-1; ref Boukes and Venter, 2016; cited from earlier work
[16] = system: A549 human non-small cell lung cancer cell line; conditions: ref Yang et al., 2017, cited from earlier work
[17] = system: HeLa human uterine carcinoma; conditions: ref Sun et al. 2006; cited from earlier work
[18] = system: Bel-7402 human hepatocellular carcinoma; conditions: ref Sun et al. 2006; cited from earlier work
[19] = system: A375-S2 human malignant melanoma; conditions: ref Sun et al. 2006; cited from earlier work
[20] = system: SGC-7901 human gastric cancer cell line; conditions: ref Sun et al. 2006; cited from earlier work
[21] = system: HT-1080 fibrosarcoma cell line; conditions: ref Rajendra et al., 2011, cited from earlier work
[22] = system: BT-20 human breast cancer cell line; conditions: read-out: IC50, BT-20; ref Bender and Atalay, 2018; cited from earlier work
[23] = system: SK-BR-3 human breast cancer cell line; conditions: read-out: IC50, SK-BR-3; ref Bender and Atalay, 2018; cited from earlier work
[24] = system: MDA-MB-468 human breast cancer cell line; conditions: read-out: IC50, MDA-MB-468; ref Bender and Atalay, 2018; cited from earlier work
[25] = system: PLC/PRF/5 hepatocellular carcinoma cell line; conditions: 100 µM; ref Refolo et al., 2018; cited from earlier work
[26] = system: HepG2 hepatocellular carcinoma cell line; conditions: 100 µM; ref Refolo et al., 2018; cited from earlier work
[27] = system: IGROV-1 human ovary cell line; conditions: ref Znati et al., 2014; cited from earlier work
[28] = system: OVCAR-3 human ovary cell line; conditions: ref Znati et al., 2014; cited from earlier work
[29] = system: HCT-116 human colon cancer cell line; conditions: ref Znati et al., 2014; cited from earlier work
[30] = system: HEP-G2 hepatocellular carcinoma cells; conditions: 25–400 μg/mL, 72 h, MTT assay; ref Gevrenova et al., 2016; cited from earlier work
[31] = MTT assay, 24 h, ± standard deviation

Work on COc1ccc(-c2cc(=O)c3c(O)cc(O[C@@H]4O[C@H](CO[C@@H]5O[C@@H](C)[C@H](O)[C@@H](O)[C@H]5O)[C@@H](O)[C@H](O)[C@H]4O)cc3o2)cc1O [Compound 1, Diosmetin-7-O-rutinoside] yielded an IC50 [1] of 13.7 ± 11 µg/mL (≈ 22.4 µM), an IC50 [2] of 12.9 ± 12.2 µg/mL (≈ 21.2 µM) and an IC50 [3] of 8.66 ± 20.5 µg/mL (≈ 14.2 µM). The “viable cells, MDA-MB-231” value [4] was 56%, the “type of cell death causing the cytotoxic effect” value [5] was “necrosis” and the “concentration up to which no cytotoxic activity was shown, DMS-114” value [6] was > 200 µM. For the same compound, the “concentration up to which no cytotoxic activity was shown, HT-29” value [7] was > 200 µM, the “concentration up to which no cytotoxic activity was shown, DU-145” value [8] was > 200 µM and the “concentration up to which no cytotoxic activity was shown, SK-MEL5” value [9] was > 200 µM. The DU145 cell viability ([10]; 50 µM) was 70%, the DU145 cell viability ([10]; 250 µM) was 40% and the “IC50, A431” value [11] was 45 µg/mL (≈ 73.9 µM).
For OO [Compound H2O2, hydrogen peroxide, reference compound], the “IC50, MCF-7” value [1, 31] was 7.45 ± 12.77 µg/mL and 10.11 ± 0.90 µg/mL and 11.97 ± 6.72 µg/mL and 9.91 ± 0.31 µg/mL, the “IC50, MDA-MB-231” value [2, 31] was 8.48 ± 3.53 µg/mL and 11.86 ± 2.43 µg/mL and 11.45 ± 1.52 µg/mL and the “IC50, MCF-10A” value ([3]; MTT assay, ± standard deviation) was 10.32 ± 3.60 µg/mL and 11.40 ± 3.60 µg/mL and 9.77 ± 8.56 µg/mL and 12.58 ± 9.77 µg/mL. For the same compound, the “percentage of cell death, MCF-7” value ([12]; doses as b44) was 70%, the “viable cells, MCF-7” value ([12]; quadrant LL, H2O2 17, Compound 1 24, 2 156, 3 372, 4 30, 5 710, 6 60 µg/mL) was 30% and the “percentage of cell death, MDA-MB-231” value [4] was 79%. The “viable cells, MDA-MB-231” value [4] was 21%.
In the case of O=c1c(O[C@@H]2O[C@H](CO)[C@H](O)[C@H](O)[C@H]2O)c(-c2ccc(O)c(O)c2)oc2cc(O)cc(O)c12 [Compound 3, Quercetin-3-O-galactoside], the IC50 [1] is reported as 147 ± 7.32 µg/mL (≈ 317 µM), the IC50 [2] is reported as 141 ± 14 µg/mL (≈ 304 µM) and the IC50 [3] is reported as 127 ± 12.5 µg/mL (≈ 273 µM). The “concentration up to which no cytotoxic activity was shown” value [13] was > 100 µg/mL, the “viable cells, MDA-MB-231” value [4] was 46% and the “early apoptotic cells, MDA-MB-231” value [4] was 22%. The “necrotic cells, MDA-MB-231” value [4] was 6%, the “late apoptotic cells, MDA-MB-231” value [4] was 26% and the IC50 [14] was 50 µM. For the same compound, the IC50 [15] was 50 µM, the “cell viability of A549” value ([16]; 10–100 µM, time- and dose-dependent) was “inhibited cell viability” and the “percentage of apoptotic cells, A549” value ([16]; 24 h, dose-dependent) was “significant increase”.
O=C(O)/C=C/c1ccc(O)c(O)c1 [Compound 4, Caffeic acid] showed an IC50 [1] of 40.3 ± 2.84 µg/mL (≈ 224 µM), an IC50 [2] of 64 ± 4.11 µg/mL (≈ 355 µM) and an IC50 [3] of 149 ± 14.1 µg/mL (≈ 825 µM). The “early apoptotic cells, MCF-7” value ([12]; quadrant LR, doses as b44) was 52%, the “necrotic cells, MCF-7” value ([12]; quadrant UL, doses as b44) was 3% and the “late apoptotic cells, MCF-7” value ([12]; quadrant UR, doses as b44) was 13%. The “viable cells, MDA-MB-231” value [4] was 30%, the “early apoptotic cells, MDA-MB-231” value [4] was 52% and the “necrotic cells, MDA-MB-231” value [4] was 3%. The “late apoptotic cells, MDA-MB-231” value [4] was 13%, the “concentration up to which no cytotoxic activity was shown, HeLa” value [17] was > 100 µg/mL and the “concentration up to which no cytotoxic activity was shown, Bel-7402” value [18] was > 100 µg/mL. The “concentration up to which no cytotoxic activity was shown, A375-S2” value [19] was > 100 µg/mL, the “concentration up to which no cytotoxic activity was shown, SGC-7901” value [20] was > 100 µg/mL and the “cell viability, HT-1080” value ([21]; 50 µg/mL) was 15%. For the same compound, the “inhibition of HT-1080 cell line” value ([21]; 30, 40, and 50 μg/mL) was “notably inhibited”.
Compound O=C(/C=C/c1ccc(O)c(O)c1)O[C@@H]1C[C@](O)(C(=O)O)C[C@@H](O)[C@H]1O [Compound 5, Chlorogenic acid] has an IC50 [1] of 371 ± 9.49 µg/mL (≈ 1050 µM), an IC50 [2] of 361 ± 4.83 µg/mL (≈ 1020 µM) and an IC50 [3] of 356 ± 19.1 µg/mL (≈ 1010 µM). For the same compound, the “concentration up to which no cytotoxic activity was shown” value [13] was > 360 µg/mL, the “viable cells, MDA-MB-231” value [4] was 51% and the IC50 [22] was 1100 µM. The IC50 [23] was 882 µM, the IC50 [24] was 940 µM and the “effect on Regorafenib-mediated cell growth inhibition, PLC/PRF/5” value [25] was “enhanced”. The “effect on Regorafenib-mediated cell growth inhibition, HepG2” value [26] was “enhanced”.
COc1cc(-c2oc3cc(O)cc(O)c3c(=O)c2O[C@@H]2O[C@H](CO[C@@H]3O[C@@H](C)[C@H](O)[C@@H](O)[C@H]3O)[C@@H](O)[C@H](O)[C@H]2O)ccc1O [Compound 2, Isorhamnetin-3-O-rutinoside] gave an IC50 [1] of 137 ± 8.62 µg/mL (≈ 220 µM), an IC50 [2] of 77.8 ± 39.9 µg/mL (≈ 125 µM) and an IC50 [3] of 133 ± 23.5 µg/mL (≈ 214 µM). For the same compound, the “viable cells, MDA-MB-231” value [4] was 63%, the “concentration up to which no cytotoxic activity was shown, IGROV-1” value [27] was > 100 µM and the “concentration up to which no cytotoxic activity was shown, OVCAR-3” value [28] was > 100 µM. For the same compound, the “concentration up to which no cytotoxic activity was shown, HCT-116” value [29] was > 100 µM and the “hepatoprotective activity, HEP-G2” value [30] was “no significant hepatoprotective activity”.
